The values below come from ChEMBL document CHEMBL1177787, “In vitro and in vivo antimalarial evaluation of semi-synthetic derivatives of gomphostenin” (Bioorg Med Chem Lett, 2010).

Assay [1] concerns Plasmodium falciparum. Kind of assay: Antiplasmodial activity against chloroquine-sensitive Plasmodium falciparum MRC2 infected in human erythrocytes after 24 hrs by Giemsa staining. Type of assay: functional, organism-based. The following applies: MRC2, 24 h. Put shortly: (§1)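 Parasites grown in human B(+) erythrocytes in RPMI-1640 with 25 mM HEPES, 10% human AB(+) serum, 0.2% sodium bicarbonate, 5% CO2. Ring-stage cultures synchronized, parasitemia set to 1–1.5% with fresh RBC. Twofold serial dilutions (ethanol stock, final ethanol ≤0.5%), duplicate wells, 37 °C for 24 h. Giemsa smears: schizonts per 100 asexual parasites; inhibition = (1 − Nt/Nc) × 100; IC50 derived.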

In assay [2] the test system is Plasmodium falciparum. Nature of the assay: Antiplasmodial activity against chloroquine-resistant Plasmodium falciparum RKL9 after 24 hrs by Giemsa staining. Type of assay: functional, organism-based. The following applies: RKL9, 24 h. Put shortly:
as §1

In assay [3] the test system is Plasmodium berghei. Nature of the assay: Antimalarial activity against chloroquine-sensitive Plasmodium berghei ANKA infected in Swiss mice (Mus musculus) assessed as parasitaemia at 100 mg/kg, perorally for 4 days measured on day 5. The following applies: route oral. Type of assay: functional. A digest of the protocol:
(§2)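 Four-day suppressive test: Swiss albino mice inoculated i.p. on day 0 with 0.2 ml infected blood carrying about 1 × 10⁷ P. berghei ANKA parasitized RBC. Compounds suspended in saline with 0.5% Tween-80 and given orally from shortly after inoculation, day 0–3. Groups of five mice; the vehicle group was the negative control. Tail-blood thin films were read on day 4 (fifth day), counting parasitized cells per 600 erythrocytes.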

The test system of assay [4] is Plasmodium berghei. Nature of the assay: Antimalarial activity against chloroquine-sensitive Plasmodium berghei ANKA infected in Swiss mice (Mus musculus) assessed as suppression of parasitaemia at 50 mg/kg, perorally for 4 days measured on day 5 relative to control. The assay is classed as functional. To be noted: route oral. A digest of the protocol: as §2
For assay [5], the system named is Plasmodium berghei. Kind of assay: Antimalarial activity against chloroquine-sensitive Plasmodium berghei ANKA infected in Swiss mice (Mus musculus) assessed as parasitaemia at 150 mg/kg, perorally for 4 days measured on day 5. The assay is classed as functional. To be noted: route oral. Put shortly: as §2
In assay [6] the test system is Plasmodium berghei. Kind of assay: Antimalarial activity against chloroquine-sensitive Plasmodium berghei ANKA infected in Swiss mice (Mus musculus) assessed as suppression of parasitaemia at 150 mg/kg, perorally for 4 days measured on day 5 relative to control. To be noted: route oral. The assay is classed as functional. Put shortly:
as §2

Assay [7] has as its system Plasmodium berghei. Kind of assay: Antimalarial activity against chloroquine-sensitive Plasmodium berghei ANKA infected in Swiss mice (Mus musculus) assessed as parasitaemia at 50 mg/kg, perorally for 4 days measured on day 5. To be noted: route oral. Type of assay: functional. Put shortly:
as §2

Assay [8] deals with Plasmodium berghei. Nature of the assay: Antimalarial activity against chloroquine-sensitive Plasmodium berghei ANKA infected in Swiss mice (Mus musculus) assessed as suppression of parasitaemia at 100 mg/kg, perorally for 4 days measured on day 5 relative to control. Type of assay: functional. To be noted: route oral. A digest of the protocol:
as §2

Assay [9] has as its system Plasmodium berghei. Kind of assay: Antimalarial activity against chloroquine-sensitive Plasmodium berghei ANKA infected in Swiss mice (Mus musculus) assessed as parasitaemia at 5 mg/kg, perorally for 4 days measured on day 5. The assay is classed as functional. The following applies: route oral. Put shortly:
as §2

The test system of assay [10] is Plasmodium berghei. Kind of assay: Antimalarial activity against chloroquine-sensitive Plasmodium berghei ANKA infected in Swiss mice (Mus musculus) assessed as suppression of parasitaemia at 5 mg/kg, perorally for 4 days measured on day 5 relative to control. The assay is classed as functional. The following applies: route oral. Put shortly:
as §2

Usually IC50 stands for the concentration at which inhibition is half-maximal. As to `CC1=CC(=O)C[C@H]2[C@](C)(CCC3=CCOC3=O)[C@H](COC(=O)OCc3ccccc3)CC[C@]12C`, the IC50 in the assay on Plasmodium falciparum [1] came to 42.2 µM; in the assay with Plasmodium falciparum [2], 43.9 µM.
The like results for `CC1=CC(=O)C[C@H]2[C@](C)(CCC3=CCOC3=O)[C@H](COCc3ccc(Cl)cc3)CC[C@]12C` were, in that order, 14 µM and 18.8 µM.
For `CC1=CC(=O)C[C@H]2[C@](C)(CCC3=CCOC3=O)[C@H](COC(=O)C(C)(C)C)CC[C@]12C`, in that order: 78.5 µM and 84.9 µM.
For `COc1ccc(COC(=O)OC[C@@H]2CC[C@]3(C)C(C)=CC(=O)C[C@H]3[C@]2(C)CCC2=CCOC2=O)cc1`, in that order: 37.6 µM and 47.7 µM.
Usually inhibition in vivo stands for how much of the control response was suppressed. For the molecule `CC1=CC(=O)C[C@H]2[C@](C)(CCC3=CCOC3=O)[C@H](COCc3ccc(F)cc3)CC[C@]12C`, the IC50 amounted to 8.3 µM in the assay with Plasmodium falciparum [1] and 8.1 µM with Plasmodium falciparum [2]. The Activity in the assay with Plasmodium berghei [3] is on record as 22.3%; in the assay with Plasmodium berghei [5], 10.3%; in the assay with Plasmodium berghei [7], 26.4%. Besides, the inhibition in vivo at 50 mg/kg in the assay with Plasmodium berghei [4] was determined as 21.7%. Besides, the inhibition in vivo at 150 mg/kg in the assay with Plasmodium berghei [6] was determined as 69.4%. For the same molecule, in the assay with Plasmodium berghei [8], the inhibition in vivo at 100 mg/kg was 33.2%.
For the molecule `CC1=CC(=O)C[C@H]2[C@](C)(CCC3=CCOC3=O)[C@H](COS(C)(=O)=O)CC[C@]12C`, the figures for the IC50 in the assay on Plasmodium falciparum [1] and in the assay with Plasmodium falciparum [2] were 69.9 µM and 73.3 µM, respectively.
For `COC[C@@H]1CC[C@]2(C)C(C)=CC(=O)C[C@H]2[C@]1(C)CCC1=CCOC1=O`, in that order: 94.4 µM and 88.9 µM.
As to `CC1=CC(=O)C[C@H]2[C@](C)(CCC3=CCOC3=O)[C@H](COCc3ccc(C(F)(F)F)cc3)CC[C@]12C`, the IC50 with Plasmodium falciparum [1] came out at 4.8 µM; in the assay on Plasmodium falciparum [2] it was 4.4 µM. Moreover, the Activity in the assay with Plasmodium berghei [3] came out at 12.4%; in the assay with Plasmodium berghei [5], 11.5%; with Plasmodium berghei [7] it was 17.5%. Further, the inhibition in vivo at 50 mg/kg in the assay on Plasmodium berghei [4] came to 48.4%. Besides, in the assay with Plasmodium berghei [6], the inhibition in vivo at 150 mg/kg was determined as 65.9%. Moreover, the inhibition in vivo at 100 mg/kg in the assay on Plasmodium berghei [8] was 63.2%.
In the case of `CC1=CC(=O)C[C@H]2[C@](C)(CCC3=CCOC3=O)[C@H](COS(=O)(=O)c3ccc(C)cc3)CC[C@]12C`, the IC50 in the assay on Plasmodium falciparum [1] is 26.1 µM; in the assay on Plasmodium falciparum [2], 45.8 µM.
For the molecule `CCN(CC)CCCC(C)Nc1ccnc2cc(Cl)ccc12.O=P(O)(O)O.O=P(O)(O)O` (configuration not stated) [CHLOROQUINE PHOSPHATE], the Activity with Plasmodium berghei [9] was found to be 1.07%. In the assay with Plasmodium berghei [10], the inhibition in vivo at 5 mg/kg worked out at 96.8%.
